Blank lines part the entries; values can stand above or below the compound they belong to. Calls of active or inactive are those of the source. The rule behind the calls is not given here.
Tests used:
[1] = molecular target: T1, Proteasome Macropain subunit MB1 (Homo sapiens) (UniProt P28074); experiment: Inhibition of catalytic activity of immunoproteasome 20s subunit beta5/constitutive 20s subunit beta5 in human AMO1 cells assessed as accumulation of ubiquitinated-GFP at 100 uM after 1 hr by FACS analysis; format: cell-based
T1 sequence (whole entry): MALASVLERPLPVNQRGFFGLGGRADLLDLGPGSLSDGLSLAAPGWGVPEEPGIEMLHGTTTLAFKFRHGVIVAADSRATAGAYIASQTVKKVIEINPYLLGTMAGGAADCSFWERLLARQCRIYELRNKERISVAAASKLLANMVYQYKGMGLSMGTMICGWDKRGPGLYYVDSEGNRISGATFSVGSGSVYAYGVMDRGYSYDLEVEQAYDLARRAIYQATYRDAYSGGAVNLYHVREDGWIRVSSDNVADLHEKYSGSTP
How it was run: (§1)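 AMO-1 myeloma clone stably expressing Ub-G76V-GFP (G418-selected). 5x10⁵ cells pulsed 1 h at 37 °C with inhibitor, washed with PBS, then chased 12 h in inhibitor-free medium (37 °C, 5% CO₂). GFP median fluorescence intensity read by flow cytometry in FITC channel.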

[2] = molecular target: T2, Proteasome Macropain subunit MB1 (Homo sapiens, UniProt P28074); experiment: (§2) Inhibition of catalytic activity of constitutive proteasome 20s subunit beta5 in human RPMI8226 cells incubated for 1 hr by BODIPY(TMR)-NC-005-VS probe based competitive activity based protein profiling assay; format: cell-based
T2 sequence (P28074 whole entry): T1 sequence (whole entry)
How it was run: (§3)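 Live RPMI-8226 cells ((5-8)x10⁵ cells/mL; RPMI-1640, 10% FCS, GlutaMAX, pen/strep, 5% CO₂) exposed to inhibitor 1 h at 37 °C. Cells washed with PBS and lysed in digitonin/ATP buffer on ice 1 h. Lysates then labelled 1 h with the ABP cocktail and run on SDS-PAGE. In-gel fluorescence bands were normalized to mock and corrected for loading by Coomassie. IC50 from mean of three independent experiments.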

[3] = molecular target: T2, Proteasome Macropain subunit MB1; experiment: (§4) Inhibition of catalytic activity of constitutive proteasome 20s subunit beta5 in human Raji cells incubated for 1 hr by BODIPY(TMR)-NC-005-VS probe based competitive activity based protein profiling assay; format: cell-based
[4] = species on record: Homo sapiens; experiment: Selectivity ratio of IC50 for immunoproteasome 20s subunit beta5 in human Raji cells to IC50 for constitutive proteasome 20s subunit beta5 in human Raji cells; format: cell-based
How it was run: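 Initial screen in Raji cell extracts. Inhibitor at 0.01, 0.1, 1.0 and 10.0 µM final for 1 h at 37 °C, then ABP cocktail 1 h. In-gel fluorescence of β5c/β5i bands normalized to mock-treated extract, giving residual activity. Run once. IC50s from this screen feed the β5i/β5c ratio.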

[5] = molecular target: T3, Proteasome component C5 (Homo sapiens) (UniProt P20618); experiment: Inhibition of catalytic activity of constitutive proteasome 20s subunit beta1 in human RPMI8226 cells incubated for 1 hr by Cy5-NC-001 probe based competitive activity based protein profiling assay; format: cell-based; how it was run: as §3
T3 sequence (whole entry): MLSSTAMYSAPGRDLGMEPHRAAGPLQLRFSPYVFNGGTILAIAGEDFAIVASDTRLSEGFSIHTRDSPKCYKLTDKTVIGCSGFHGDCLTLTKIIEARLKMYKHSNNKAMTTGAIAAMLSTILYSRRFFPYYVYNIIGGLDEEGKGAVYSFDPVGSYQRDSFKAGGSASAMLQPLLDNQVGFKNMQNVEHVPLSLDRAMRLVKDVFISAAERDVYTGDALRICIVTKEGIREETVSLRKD

[6] = molecular target: Proteasome subunit beta type-8 (β5i, LMP7) (Homo sapiens) (UniProt P28062); experiment: Inhibition of catalytic activity of immunoproteasome 20s subunit beta5 in human RPMI8226 cells incubated for 1 hr by BODIPY(TMR)-NC-005-VS probe based competitive activity based protein profiling assay
[7] = molecular target: T1, Proteasome Macropain subunit MB1 (Homo sapiens); experiment: as §2; format: cell-based; how it was run: as §3
[8] = molecular target: Proteasome subunit beta type-9 (β1i, LMP2) (Homo sapiens) (UniProt P28065); experiment: Inhibition of catalytic activity of immunoproteasome 20s subunit beta1 in human RPMI8226 cells incubated for 1 hr by Cy5-NC-001 probe based competitive activity based protein profiling assay
[9] = molecular target: Proteasome Macropain subunit (Homo sapiens) (UniProt P49721); experiment: Inhibition of catalytic activity of constitutive proteasome 20s subunit beta2 in human RPMI8226 cells incubated for 1 hr by BODIPY(FL)-LU-112 probe based competitive activity based protein profiling assay; format: cell-based; how it was run: as §3
[10] = molecular target: T1, Proteasome Macropain subunit MB1 (Homo sapiens); experiment: Inhibition of catalytic activity of immunoproteasome 20s subunit beta5/constitutive 20s subunit beta5 in human AMO1 cells assessed as accumulation of ubiquitinated-GFP at 3 uM after 1 hr by FACS analysis; format: cell-based; how it was run: as §1
[11] = molecular target: Proteasome subunit beta type-9 (β1i, LMP2) (Homo sapiens) (UniProt P28065); experiment: Inhibition of catalytic activity of immunoproteasome 20s subunit beta1 in human Raji cells incubated for 1 hr by Cy5-NC-001 probe based competitive activity based protein profiling assay
[12] = molecular target: Proteasome subunit beta type-8 (β5i, LMP7) (Homo sapiens) (UniProt P28062); experiment: Inhibition of catalytic activity of immunoproteasome 20s subunit beta5 in human Raji cells incubated for 1 hr by BODIPY(TMR)-NC-005-VS probe based competitive activity based protein profiling assay
[13] = molecular target: T3, Proteasome component C5 (Homo sapiens); experiment: Inhibition of catalytic activity of constitutive proteasome 20s subunit beta1 in human Raji cells incubated for 1 hr by Cy5-NC-001 probe based competitive activity based protein profiling assay; format: cell-based
[14] = molecular target: T1, Proteasome Macropain subunit MB1 (Homo sapiens); experiment: as §4; format: cell-based
[15] = molecular target: Proteasome Macropain subunit (Homo sapiens) (UniProt P49721); experiment: Inhibition of catalytic activity of constitutive proteasome 20s subunit beta2 in human Raji cells incubated for 1 hr by BODIPY(FL)-LU-112 probe based competitive activity based protein profiling assay; format: cell-based

- inhibition [1]: Active
- IC50 [2]: 274 nM
- IC50 [3]: 28 nM
SMILES: CC(C)C[C@H](NC(=O)CN1CCOCC1)C(=O)N[C@@H](C[C@H]1CC[C@H](C2CCCCC2)CC1)C(=O)N[C@@H](Cc1ccccc1)C(=O)N[C@@H](C)C(=O)[C@@]1(C)CO1
- Ratio IC50 [4]: 814

- inhibition [5]: inactive
- inhibition [6]: inactive
- inhibition [7]: inactive
- IC50 [3]: 4.9 nM
- inhibition [8]: inactive
- inhibition [9]: inactive
SMILES: C[C@H](NC(=O)[C@H](Cc1ccccc1)NC(=O)[C@H](C[C@H]1CC[C@H](C2CCCCC2)CC1)NC(=O)[C@H](Cc1ccccc1)N=[N+]=[N-])C(=O)[C@@]1(C)CO1

- inhibition [10]: Active
SMILES: COc1ccc(C[C@H](NC(=O)Cc2ccc3ccccc3c2)C(=O)N[C@@H](Cc2ccccc2)C(=O)N[C@@H](CC(C)C)C(=O)[C@@]2(C)CO2)cc1

- pIC50(app) [11]: 6.88
- pIC50(app) [12]: 8.11
- pIC50(app) [13]: 6.75
- pIC50(app) [14]: 8.68
- IC50 [3]: 2.1 nM
- pIC50(app) [15]: 6.95
SMILES: COc1ccc(C[C@H](NC(=O)[C@H](Cc2ccccc2)N=[N+]=[N-])C(=O)N[C@@H](Cc2ccccc2)C(=O)N[C@@H](CC(C)C)C(=O)[C@@]2(C)CO2)cc1

From ChEMBL document CHEMBL4477237, “Structure-Based Design of β5c Selective Inhibitors of Human Constitutive Proteasomes” (J Med Chem, 2016)
